Rows were chosen to be rich in hits. Some 1.6% of all compounds tested hit in one or more screens of this group.
MT1-MMP act inh: blocks activation of human MT1-MMP; P50281; actives 0.061% (n = 360,000); HT1080 RFP-PRO-GFP cells, GFP/RFP ratio fluorescence, overnight; percent of plate control window, DMSO zero; GFP/RFP ratio change, % at 20 µM; AID 651647;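 active = GFP/RFP ratio change of at least 30% with cell ATP level not reduced by more than half and red fluorescence within 50% of control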
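Test system: HT1080 RFP-PRO-GFP cells; Benchmarks: DMSO and RFP-L50D-GFP cell wells; Timing: cells overnight before dosing, compound overnight, 37 °C, 5% CO2; Compound: one 20 µM compound dose with 1% DMSO; Read-out: GFP/RFP fluorescence ratio.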
SKN-1 block: C. elegans SKN-1 inhibition | actives 0.49% (n = 360,000) | AID 624304 | C. elegans VP596 Pgst-4::GFP/RFP ratio, acrylamide-induced, 24 h | inhibition, % at 21.8 µM;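 active = interference check ratio from 0.5 to 1.5 plus GFP to RFP signal ratio inhibition reaching or exceeding a fixed threshold, cut at about 30% in these data, passing the limit was not always enough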
Rin1 Abl inh: blocks binding of human Rin1 to Abl; TR-FRET Rin1/Abl binding, biochemical; inhibition, % at 7.35 µM; actives 0.4% (n = 360,000); in the data active = inhibition above about 5%, passing the limit was not always enough
Arr AP2 block: human beta-arrestin and AP2 interaction inhibition | FITC-arrestin peptide / GST-AP2 beads, flow cytometry; AP2 beta2 appendage carries R879A mutation | inhibition, % at 10 µM | actives 0.31% (n = 340,000) | AID 504490;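 active = inhibition above a set limit, near 3 SD of compounds lacking own fluorescence, cut at about 54% in these data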;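 note: plate controls were DMSO wells for no effect and 5 µM unlabelled arrestin peptide for full effect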
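Measured by: flow cytometry, FL1 (488/535 nm); Material: AP2 appendage R879A on GSH beads; Evaluation: percent response; Timing: pre-incubation 12 min, peptide binding 1 h, room temperature; Also added: 50 nM FITC-arrestin peptide; Medium: PBS with 0.05% Tween 20 and 0.1% BSA.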
Tb MetRS inh: blocks T. brucei methionyl-tRNA synthetase activity | inhibition, % at 11.9 µM | actives 0.4% (n = 360,000) | purified T. brucei MetRS, ATP depletion, Kinase-Glo luminescence;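 active = inhibition above a per-plate cutoff of the control wells' mean inhibition plus 3 SD, cut at about 5.5% in these data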;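 note: 0% = DMSO wells median and 100% = median of wells with control inhibitor compound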
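Material: parasite MetRS enzyme / Replication: singlicate, one well per compound / Signal: luminescence of leftover ATP / Schedule: 2 h aminoacylation at 25 °C after 15 min preincubation / Medium: HEPES-MgCl2-KCl buffer plus DTT, spermine, BSA, pyrophosphatase / Doses: 11.9 µM single point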
Tb MetRS conf: Trypanosoma brucei MetRS inhibition confirmed; inhibition, % at 11.9 µM; actives 93% (n = 1,400); AID 624412; shares compounds with Tb MetRS inh; T. brucei MetRS enzyme, luminescence (ATP depletion); in the data active = inhibition above about 7%
Jurkat tox: counter-screen for T. brucei MetRS inhibitors: Jurkat cell cytotoxicity | actives 12% (n = 1,400) | inhibition, % at 8.3 µM | Jurkat cells viability, ATP luminescence | shares compounds with Tb MetRS inh; in the data active = inhibition above about 15%;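 note: 0% = vehicle and 100% = reference inhibitor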
Tb MetRS inh FP: T. brucei MetRS inhibition, orthogonal assay | shares compounds with Tb MetRS inh | purified T. brucei MetRS, fluorescence polarization | inhibition, % at 11.9 µM | actives 44% (n = 1,400) | AID 651607; in the data active = inhibition above about 17%;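 note: 0% = vehicle wells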
Active calls of the source: *; . = no result given.

SMILES	MT1-MMP act inh	SKN-1 block	Rin1 Abl inh	Arr AP2 block	Tb MetRS inh	Tb MetRS conf	Jurkat tox	Tb MetRS inh FP
O=C1N(Cc2cccc(Cl)c2)C[C@@H]2C[C@@H](c3c[nH]c4ccccc34)N3CCC[C@@]123	25	40	1	2	5.9*	11*	5	8
O=C(Nc1ccccc1)Nc1ccc(Cl)c(S(=O)(=O)N2CCOCC2)c1	4	13	1	-25	15*	19*	14	15
O=C(NCCc1nc2ccccc2[nH]1)/C(=C/c1ccc2c(c1)OCO2)NC(=O)c1ccc(Cl)cc1Cl	2	13	-3	13	8.0*	11*	0	5
O=C1/C(=C/c2ccc(O)c(O)c2)SC(=S)N1Nc1ccccc1	-15	21	5	9	0	.	.	.
Cc1cccc(NC(=O)c2ccc(-n3cncn3)c([N+](=O)[O-])c2)c1	-2	11	-2	-5	20*	57*	-1	29*
O=C(CSc1nnc(CNC(=O)c2cccs2)o1)Nc1ccc(Br)cc1	3	-3	1	-3	2	.	.	.
O=C(NNC(=O)c1ccc(Cl)cc1Cl)Nc1ccccc1	8	4	2	4	3	.	.	.
O=C(Cn1cc([N+](=O)[O-])ccc1=O)NCc1ccc(Cl)cc1Cl	2	1	-3	-6	9.1*	26*	6	14
O=C(NCc1nc2ccccc2[nH]1)C1=C[C@@H](c2ccc(Br)cc2)C[C@@H](OCCCCO)O1	5	-10	4	23	85*	104*	1	106*
CC(C)Nc1ncnc2c1ncn2[C@H]1CN(Cc2cccs2)C[C@@H](CO)O1	7	-2	-7	.	0	.	.	.
COc1cccc(-c2nc3nc(C)cc(C)n3c2NCc2ccccc2)c1	-1	8	.	.	-2	.	.	.
Cc1ccc(NC(=O)CNc2cc(S(=O)(=O)N3CCOCC3)ccc2NCC2CCCO2)cc1F (stereo not given)	5	-10	-1	23	15*	21*	-3	10
O=C(CN1CCOCC1)Nc1nc(-c2ccccc2)cs1	-4	16	0	-16	6.7*	2	3	1
Cc1ccc(S(=O)(=O)C2(C(=O)Nc3ccc(Br)cc3)CC2)cc1	2	0	-1	-1	1	.	.	.
CC(=O)Nc1ccc(C(=O)N2CCCCC2c2cc(C(=O)Nc3ccccc3Cl)no2)cc1 (stereo not given)	4	0	1	.	0	.	.	.
Nc1ccc2nc(CCCCc3nc4ccccc4[nH]3)[nH]c2c1	7	2	2	39	9.3*	14*	3	5
Brc1ccc2[nH]c3c(NCc4ccccn4)ncnc3c2c1	8	-3	-11	-7	83*	88*	3	79*
COc1ccc(OC)c(CNC(=O)CCNC(=O)Cn2ccc3ccccc3c2=O)c1	2	-4	-1	3	0	.	.	.
COc1ccc(/C=N/NC(=O)CNC(=O)c2ccncc2)cc1OC	7	14	-3	-8	0	.	.	.
CN(C)S(=O)(=O)c1cccc2c1C(=O)c1ccccc1C2=O	1	-3	-1	-6	0	.	.	.
COc1cccc(NC(=O)CN(C)CC(=O)Nc2cccc(C(F)(F)F)c2)c1	3	2	-3	-18	-1	.	.	.
C=CC(=O)Nc1cccc(Oc2ncnc3[nH]cc(-c4cnc5ccccc5c4)c23)c1	-21	2	-1	9	8.6*	30*	6	21*
COc1ccccc1NC(=S)Nc1ccc2cn[nH]c2c1	-3	-16	2	17	7.8*	2	2	1
